# Measurements collected from several papers.
# Lines come from different studies, so protocols differ.
# Effect on: metabolic stability
# Species: human
# Sample: liver microsomes
Structure (SMILES),tested at,pH,microsomal CLint
Cc1[nH]c(C)c(S(=O)(=O)Nc2ccc(C(F)(F)F)c(Cl)c2)c1C(=O)N1CCC(F)(F)C1,,,68 µL/min/mg
O=c1c2c([nH]c3cc(Oc4ccc(OC(F)(F)F)cc4)ccc13)CCCC2,1 µM,pH 7.4,51.8 µL/min/mg
CONC(=O)N1CCC[C@H](C(=O)NCc2nc(-c3ccccc3)cs2)C1,0.5 µM,,7.3 µL/min/mg
CC1(C)NC(=O)N(c2ccc(F)c(S(C)(=O)=O)c2)C1=O,,,< 7 µL/min/mg
Cc1ccc(Nc2cnnc3ccc(-c4ccc(N5CCN(C)CC5)cc4)cc23)cn1,,,36 µL/min/mg
Cc1ccc(Oc2ccc(NC(=O)CNc3ccccc3-n3cncn3)cc2)cc1,,,98 µL/min/mg
Cc1cc2c(C(=O)O)cccc2n1-c1nc2c(c(NCc3ccccc3)n1)CCCN2,1 µM,pH 7.4,9.07 µL/min/mg
O=C(NCc1nc(-c2ccccc2)cs1)[C@H]1CCCN(C(=O)[C@@H]2CCCO2)C1,0.5 µM,,36 µL/min/mg
O=C(O)Cc1ccccc1Nc1c(Cl)cccc1Cl,2 µM,pH 7.4,201 µL/min/mg
CCOCC(=O)N1CCC[C@H](C(=O)NCc2nc(-c3ccc(-n4cccn4)cc3)cs2)C1,0.5 µM,,64 µL/min/mg
Cc1ccc(Oc2ccc(NC(=O)COc3ccccc3N3CCCC3=O)cc2)cc1,,,132 µL/min/mg
CC1(C(F)F)NC(=O)N(c2ccc(F)c(C(F)(F)F)c2)C1=O (centres unmarked),,,< 7 µL/min/mg
O=c1c2ccc(OCc3cccc(OC(F)(F)F)c3)cc2[nH]c2cc(F)cc(Cl)c12,1 µM,pH 7.4,22.5 µL/min/mg
CCOc1ccc(Nc2c3c(nc4ccccc24)CCC3)cc1,0.5 µM,,37 µL/min/mg
CCCCCCOc1ccc2c(=O)c3c([nH]c2c1)CCCC3,1 µM,pH 7.4,92.2 µL/min/mg
C[C@H]1[C@@H](C(=O)NCc2nc(-c3ccc(C#N)cc3)cs2)CCCN1C(=O)[C@H]1CCC(=O)O1,0.5 µM,,8 µL/min/mg
CN(C)CCOc1ccc2c(=O)c3c([nH]c2c1)CCCC3,1 µM,pH 7.4,8.08 µL/min/mg
Cc1ccc(C(C)(C)c2ccc(NC(=O)CN(C)c3ccccc3N3CCCC3=O)cc2)cc1,,,263 µL/min/mg
Cc1ccc(Nc2cnnc3ccc(-c4ccc(N5CCCN(C)CC5)cc4)cc23)cn1,,,75 µL/min/mg
Cc1ccc(N(c2ccc(NC(=O)CN(C)c3ccccc3N3CCCC3=O)cc2)C(C)C)cc1,,,319 µL/min/mg
CCCCCCCCCCCCCCCC(=O)NCCOC(=O)C[C@@H](CN)CC(C)C,1 µM,pH 7.4,22.9 µL/min/mg
O=c1c2ccc(Oc3cccc(OC(F)(F)F)c3)cc2[nH]c2cc(Cl)cc(F)c12,1 µM,pH 7.4,2.96 µL/min/mg
CC1(C)NC(=O)N(c2ccc(F)c(F)c2)C1=O,,,< 7 µL/min/mg
COc1cc(NC(=O)Cn2ccc3ccc(-c4cnn(C)c4)cc32)cc(OC)c1OC,,,62 µL/min/mg
CC1(C(F)(F)F)NC(=O)N(c2ccc(F)c(C(F)(F)F)c2)C1=O (centres unmarked),,,< 7 µL/min/mg
Cc1ccc(Oc2ccc(NC(=O)CNc3ccccc3N3CCCC3=O)cc2)cc1,,,102 µL/min/mg
COCC(=O)N1CCC[C@H](C(=O)NCc2nc(-c3ccc(Cl)cc3)cs2)C1,0.5 µM,,25 µL/min/mg
CC1(C)NC(=O)N(c2ccc3c(c2)OC(F)(F)O3)C1=O,,,< 7 µL/min/mg
CCOc1ccc(-c2csc(CNC(=O)[C@H]3CCCN(C(=O)COC)C3)n2)cc1,0.5 µM,,24 µL/min/mg
Cc1[nH]c(C)c(S(=O)(=O)Nc2ccc(C(F)(F)F)c(Cl)c2)c1C(=O)N(C)C,,,79 µL/min/mg
Cc1ccc(N(C)c2ccc(NC(=O)CN(C)c3ccccc3N3CCCC3=O)cn2)cc1,,,216 µL/min/mg
CC1(C)NC(=O)N(c2cc(C(F)(F)F)c(F)cc2C#N)C1=O,,,< 7 µL/min/mg
O=c1c2c([nH]c3cc(Nc4ccc(OC(F)(F)F)cc4)ccc13)CCCC2,1 µM,pH 7.4,67 µL/min/mg
CC(C)N(c1ccc(Cl)c(F)c1)c1ccc(NC(=O)CN(C)c2ccccc2N2CCCC2=O)cn1,,,287 µL/min/mg
N#Cc1ccc(-c2csc(CNC(=O)[C@H]3CCCN(C(=O)COC4CC4)C3)n2)cc1,0.5 µM,,49 µL/min/mg
C#C[C@]1(OC(C)=O)CC[C@H]2[C@@H]3CCC4=CC(=NO)CC[C@@H]4[C@H]3CC[C@@]21CC (mixture of isomers),,,70.1 µL/min/mg
CC1(C)NC(=O)N(c2ccc(F)c(CC(F)(F)F)c2)C1=O,,,< 7 µL/min/mg
O=c1c2ccc(OCc3cccc(C(F)(F)F)c3)cc2[nH]c2ccc(Cl)c(F)c12,1 µM,pH 7.4,2.73 µL/min/mg
CCONC(=O)N1CCC[C@H](C(=O)N[C@H](C)c2nc(-c3ccc(C#N)cc3)cs2)C1,0.5 µM,,17 µL/min/mg
CC1(C)NC(=O)N(c2cccc(C(F)(F)F)n2)C1=O,,,< 7 µL/min/mg
O=c1c2ccc(Oc3ccccc3OC(F)(F)F)cc2[nH]c2cc(Cl)cc(F)c12,1 µM,pH 7.4,20.3 µL/min/mg
